Columns and labels:
[1] = molecular target: Hepatocyte growth factor receptor (Homo sapiens) (UniProt P08581); assay: Inhibition of MET at 1 uM
[2] = molecular target: Mitogen-activated protein kinase 1 (Homo sapiens) (UniProt P28482); assay: Inhibition of MAPK1 at 1 uM
[3] = molecular target: Myosin light chain kinase 2, skeletal/cardiac muscle (Homo sapiens) (UniProt Q9H1R3); assay: Inhibition of MYLK2 at 1 uM
[4] = molecular target: Epidermal growth factor receptor (Homo sapiens) (UniProt P00533); assay: Inhibition of EGFR at 1 uM
[5] = molecular target: T1, Serine/threonine-protein kinase Nek2 (Homo sapiens) (UniProt P51955); assay: Inhibition of NEK2 at 1 uM
T1 sequence (whole entry): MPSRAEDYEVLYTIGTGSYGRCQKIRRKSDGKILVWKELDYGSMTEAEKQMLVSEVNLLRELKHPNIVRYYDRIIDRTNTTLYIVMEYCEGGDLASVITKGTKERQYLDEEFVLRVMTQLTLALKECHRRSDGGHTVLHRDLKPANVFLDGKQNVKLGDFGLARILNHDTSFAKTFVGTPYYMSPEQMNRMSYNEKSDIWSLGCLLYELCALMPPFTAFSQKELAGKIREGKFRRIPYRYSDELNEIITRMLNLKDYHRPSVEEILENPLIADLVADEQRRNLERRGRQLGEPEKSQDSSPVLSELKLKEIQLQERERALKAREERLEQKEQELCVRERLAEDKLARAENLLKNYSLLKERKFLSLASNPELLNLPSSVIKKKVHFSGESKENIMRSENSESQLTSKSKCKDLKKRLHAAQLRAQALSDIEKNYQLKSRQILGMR

[6] = molecular target: T2, Glycogen synthase kinase-3 beta (Homo sapiens, UniProt P49841); assay: Inhibition of GSK3B at 1 uM
Target sequence in this assay (P49841 whole entry, looked up): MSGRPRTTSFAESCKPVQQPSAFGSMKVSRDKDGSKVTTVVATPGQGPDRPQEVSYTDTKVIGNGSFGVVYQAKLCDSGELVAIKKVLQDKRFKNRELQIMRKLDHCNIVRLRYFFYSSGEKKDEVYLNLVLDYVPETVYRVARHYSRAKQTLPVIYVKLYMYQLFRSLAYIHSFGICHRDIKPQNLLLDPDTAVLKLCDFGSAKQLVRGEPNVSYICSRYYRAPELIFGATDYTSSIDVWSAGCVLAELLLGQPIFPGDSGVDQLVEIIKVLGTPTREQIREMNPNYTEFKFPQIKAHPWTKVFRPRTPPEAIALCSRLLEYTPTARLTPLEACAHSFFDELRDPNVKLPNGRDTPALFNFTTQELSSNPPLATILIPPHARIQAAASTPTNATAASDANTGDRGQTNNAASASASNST

[7] = molecular target: T3, Serine/threonine-protein kinase Chk1 (Homo sapiens) (UniProt O14757); assay: Inhibition of CHEK1 at 1 uM
T3 sequence (whole entry): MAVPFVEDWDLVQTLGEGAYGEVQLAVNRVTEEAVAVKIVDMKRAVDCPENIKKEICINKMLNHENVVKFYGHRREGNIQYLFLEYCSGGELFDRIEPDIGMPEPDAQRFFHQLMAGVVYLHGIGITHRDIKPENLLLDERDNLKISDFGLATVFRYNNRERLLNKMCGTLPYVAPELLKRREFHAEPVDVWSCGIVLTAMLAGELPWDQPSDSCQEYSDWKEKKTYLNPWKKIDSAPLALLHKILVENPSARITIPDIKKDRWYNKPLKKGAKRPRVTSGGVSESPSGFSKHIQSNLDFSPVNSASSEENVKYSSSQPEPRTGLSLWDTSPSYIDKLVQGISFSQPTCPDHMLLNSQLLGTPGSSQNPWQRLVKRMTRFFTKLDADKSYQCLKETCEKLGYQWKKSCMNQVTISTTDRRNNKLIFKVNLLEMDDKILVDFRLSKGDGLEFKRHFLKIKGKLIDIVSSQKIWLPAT

[8] = molecular target: Phosphatidylinositol 4,5-bisphosphate 3-kinase catalytic subunit alpha isoform (Mus musculus, UniProt P42337); assay: Inhibition of mouse PI3Kalpha after 30 mins by fluorescence polarization assay
Procedure, shortened: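 Mouse PI3Kα 0.5 nM with 30 μM PIP₂, 5 mM MgCl₂, 200 μM ATP, 30 min at room temperature (~22 °C); stopped with 10 mM EDTA. Then 3 min with detector mix of 480 nM GST-Grp1 PH domain and 12 nM TAMRA-PIP₃. Fluorescence polarization read in 50 mM Hepes pH 7.4, 150 mM NaCl, 5 mM DTT, 0.05% CHAPS. Duplicate points, nonlinear regression fit.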

[9] = molecular target: Serine/threonine-protein kinase MARK1 (Homo sapiens, UniProt Q9P0L2); assay: Inhibition of MARK1
[10] = tested on: NCI-H460; assay: Antiproliferative activity against human H460 cells after 72 hrs by resazurin reduction assay; assay type: functional, cell-based; conditions: NCI-H460, 72 h
Procedure, shortened: (§1)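 Cells seeded at 3,000 per well, left to adhere overnight, then given inhibitor as a 3-fold serial dilution from 0.0169 nM to 10 μM. After 72 h, 250 μg/mL resazurin was added, followed by 6 h more at 37 °C. Fluorescence was read at ex 560 / em 590 nm.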

[11] = molecular target: Casein kinase I isoform alpha (Homo sapiens) (UniProt P48729); assay: Inhibition of CSNK1A1 at 1 uM
[12] = molecular target: T2, Glycogen synthase kinase-3 beta; assay: Inhibition of GSK3-beta
Target sequence in this assay (P49841 whole entry): as the sequence (P49841 whole entry, looked up) above

[13] = molecular target: Serine/threonine-protein kinase mTOR (Homo sapiens, UniProt P42345); assay: Inhibition of GST-tagged mTOR assessed as phosphorylation at Thr46 in GFP-4E-BP1 substrate by TR-FRET assay
Procedure, shortened: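 GST-tagged mTOR (aa 1360-2549) at 1 nM, with 0.4 μM GFP-4E-BP1 and 40 μM ATP. Buffer: 50 mM Hepes pH 7.4, 10 mM MgCl2, 1 mM EGTA, 0.01% Tween-20, at about 22 °C. A terbium anti-phospho-Thr46 antibody was added at the end, and the read-out was TR-FRET. Duplicate data fitted by nonlinear regression. Concentrations are final.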

[14] = molecular target: Tyrosine-protein kinase Lck (Homo sapiens) (UniProt P06239); assay: Inhibition of LCK at 1 uM
[15] = molecular target: Insulin receptor (Homo sapiens) (UniProt P06213); assay: Inhibition of INSR at 1 uM
[16] = tested on: A549; assay: Antiproliferative activity against human A549 cells after 72 hrs by resazurin reduction assay; assay type: functional, cell-based; conditions: A549, 72 h; procedure, shortened: as §1
[17] = molecular target: Vascular endothelial growth factor receptor 2 (Homo sapiens) (UniProt P35968); assay: Inhibition of KDR at 1 uM
Chain of Vascular endothelial growth factor receptor 2 (Homo sapiens) (P35968 whole entry): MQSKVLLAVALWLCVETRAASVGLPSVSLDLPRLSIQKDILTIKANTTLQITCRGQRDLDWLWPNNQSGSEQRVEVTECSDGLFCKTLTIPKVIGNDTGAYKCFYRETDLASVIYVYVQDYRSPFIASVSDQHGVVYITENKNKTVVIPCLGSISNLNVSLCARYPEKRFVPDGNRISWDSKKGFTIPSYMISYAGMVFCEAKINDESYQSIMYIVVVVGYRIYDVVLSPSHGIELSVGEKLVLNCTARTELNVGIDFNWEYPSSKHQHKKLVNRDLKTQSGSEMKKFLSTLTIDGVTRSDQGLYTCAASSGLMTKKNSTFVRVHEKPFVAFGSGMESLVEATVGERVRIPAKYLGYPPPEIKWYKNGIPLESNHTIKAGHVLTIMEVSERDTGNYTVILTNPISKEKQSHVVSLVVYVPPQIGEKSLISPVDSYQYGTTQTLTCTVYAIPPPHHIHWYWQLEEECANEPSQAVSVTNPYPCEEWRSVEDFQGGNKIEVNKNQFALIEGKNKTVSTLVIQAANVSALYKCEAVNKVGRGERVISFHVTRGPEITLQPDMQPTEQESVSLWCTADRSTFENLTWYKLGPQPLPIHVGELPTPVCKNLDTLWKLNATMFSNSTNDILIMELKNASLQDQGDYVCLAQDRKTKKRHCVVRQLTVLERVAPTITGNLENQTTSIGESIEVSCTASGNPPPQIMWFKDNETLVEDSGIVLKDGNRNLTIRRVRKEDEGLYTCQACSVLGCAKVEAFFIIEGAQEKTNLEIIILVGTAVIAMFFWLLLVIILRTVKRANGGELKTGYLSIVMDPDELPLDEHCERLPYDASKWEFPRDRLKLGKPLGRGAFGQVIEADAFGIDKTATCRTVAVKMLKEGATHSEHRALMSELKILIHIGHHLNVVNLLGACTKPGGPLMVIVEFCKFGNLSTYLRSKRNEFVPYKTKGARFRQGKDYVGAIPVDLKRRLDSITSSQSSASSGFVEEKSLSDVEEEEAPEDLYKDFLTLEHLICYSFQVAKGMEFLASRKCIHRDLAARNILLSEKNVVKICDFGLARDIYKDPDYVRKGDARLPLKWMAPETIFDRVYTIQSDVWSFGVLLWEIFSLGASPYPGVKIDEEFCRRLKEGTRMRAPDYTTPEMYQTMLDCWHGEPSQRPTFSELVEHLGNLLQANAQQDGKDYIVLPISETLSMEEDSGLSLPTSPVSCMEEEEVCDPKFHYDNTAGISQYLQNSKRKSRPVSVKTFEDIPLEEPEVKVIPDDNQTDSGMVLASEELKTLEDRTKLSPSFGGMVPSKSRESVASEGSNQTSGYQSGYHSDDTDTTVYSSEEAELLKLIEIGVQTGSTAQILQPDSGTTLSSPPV

Chain of Tyrosine-protein kinase Lck (Homo sapiens) (P06239 2-509 limits assumed): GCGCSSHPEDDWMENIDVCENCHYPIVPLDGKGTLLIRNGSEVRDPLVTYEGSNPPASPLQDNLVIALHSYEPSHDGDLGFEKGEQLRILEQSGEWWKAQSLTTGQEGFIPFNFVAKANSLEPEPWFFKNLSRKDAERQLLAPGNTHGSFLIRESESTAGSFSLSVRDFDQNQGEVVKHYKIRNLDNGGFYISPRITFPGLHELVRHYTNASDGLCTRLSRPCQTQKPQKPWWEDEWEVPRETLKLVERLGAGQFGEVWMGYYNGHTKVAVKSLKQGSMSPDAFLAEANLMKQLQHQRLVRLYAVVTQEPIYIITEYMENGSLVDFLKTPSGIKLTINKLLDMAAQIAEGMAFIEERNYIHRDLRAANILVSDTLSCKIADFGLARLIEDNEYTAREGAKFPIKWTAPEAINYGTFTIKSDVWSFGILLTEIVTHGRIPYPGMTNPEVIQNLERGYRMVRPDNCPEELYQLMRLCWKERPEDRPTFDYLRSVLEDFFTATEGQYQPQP
Chain of Epidermal growth factor receptor (Homo sapiens) (P00533 whole entry): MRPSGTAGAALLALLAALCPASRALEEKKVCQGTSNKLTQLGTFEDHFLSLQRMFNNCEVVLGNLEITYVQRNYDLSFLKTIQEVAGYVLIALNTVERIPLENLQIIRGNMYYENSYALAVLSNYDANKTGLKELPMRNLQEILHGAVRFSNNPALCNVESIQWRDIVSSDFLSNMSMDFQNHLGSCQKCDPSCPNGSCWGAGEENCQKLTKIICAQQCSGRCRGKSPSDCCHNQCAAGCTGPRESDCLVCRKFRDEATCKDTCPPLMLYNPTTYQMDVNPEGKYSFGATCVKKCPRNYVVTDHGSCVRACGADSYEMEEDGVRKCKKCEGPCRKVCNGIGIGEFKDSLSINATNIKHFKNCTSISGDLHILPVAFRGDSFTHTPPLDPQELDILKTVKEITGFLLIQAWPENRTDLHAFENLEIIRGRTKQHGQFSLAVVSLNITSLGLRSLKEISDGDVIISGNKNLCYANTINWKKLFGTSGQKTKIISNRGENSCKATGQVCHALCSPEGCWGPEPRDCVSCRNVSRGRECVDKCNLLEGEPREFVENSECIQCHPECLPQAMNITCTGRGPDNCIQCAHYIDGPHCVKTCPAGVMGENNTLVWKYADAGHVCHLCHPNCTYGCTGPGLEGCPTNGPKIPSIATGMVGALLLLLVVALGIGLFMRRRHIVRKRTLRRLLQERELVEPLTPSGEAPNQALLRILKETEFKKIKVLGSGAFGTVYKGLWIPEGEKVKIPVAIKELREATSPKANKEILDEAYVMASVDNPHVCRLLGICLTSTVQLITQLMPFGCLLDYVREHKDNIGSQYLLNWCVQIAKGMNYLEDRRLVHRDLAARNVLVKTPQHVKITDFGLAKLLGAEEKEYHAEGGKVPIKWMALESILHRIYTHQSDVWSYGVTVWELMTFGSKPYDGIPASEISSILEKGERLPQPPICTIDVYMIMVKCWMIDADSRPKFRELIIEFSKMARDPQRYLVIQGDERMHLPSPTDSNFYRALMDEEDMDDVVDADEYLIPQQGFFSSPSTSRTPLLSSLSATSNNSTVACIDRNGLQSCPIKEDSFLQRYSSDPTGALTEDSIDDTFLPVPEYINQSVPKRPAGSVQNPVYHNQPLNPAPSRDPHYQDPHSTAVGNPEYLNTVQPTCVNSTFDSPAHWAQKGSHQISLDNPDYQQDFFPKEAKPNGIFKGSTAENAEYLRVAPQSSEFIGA
Chain of Mitogen-activated protein kinase 1 (Homo sapiens) (P28482 whole entry): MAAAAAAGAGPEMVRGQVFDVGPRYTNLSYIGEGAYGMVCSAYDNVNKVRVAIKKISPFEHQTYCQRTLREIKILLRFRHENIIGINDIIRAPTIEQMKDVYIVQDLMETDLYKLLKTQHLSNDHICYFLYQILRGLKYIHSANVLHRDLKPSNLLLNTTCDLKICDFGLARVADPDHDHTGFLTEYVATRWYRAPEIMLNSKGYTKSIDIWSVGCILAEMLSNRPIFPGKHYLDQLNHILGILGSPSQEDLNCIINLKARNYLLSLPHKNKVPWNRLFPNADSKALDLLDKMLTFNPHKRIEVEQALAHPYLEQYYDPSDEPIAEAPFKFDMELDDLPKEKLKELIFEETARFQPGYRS
Chain of Casein kinase I isoform alpha (Homo sapiens) (P48729 2-337 limits assumed): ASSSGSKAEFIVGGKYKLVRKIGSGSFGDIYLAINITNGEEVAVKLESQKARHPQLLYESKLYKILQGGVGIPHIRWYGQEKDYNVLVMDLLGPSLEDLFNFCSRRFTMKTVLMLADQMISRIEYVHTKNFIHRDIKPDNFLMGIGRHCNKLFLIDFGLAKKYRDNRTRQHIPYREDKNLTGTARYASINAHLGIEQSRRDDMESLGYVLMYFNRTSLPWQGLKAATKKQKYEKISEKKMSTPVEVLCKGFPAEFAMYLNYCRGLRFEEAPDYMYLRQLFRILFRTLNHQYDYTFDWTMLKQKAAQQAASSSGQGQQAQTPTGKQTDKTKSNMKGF
Chain of Serine/threonine-protein kinase MARK1 (Q9P0L2 whole entry): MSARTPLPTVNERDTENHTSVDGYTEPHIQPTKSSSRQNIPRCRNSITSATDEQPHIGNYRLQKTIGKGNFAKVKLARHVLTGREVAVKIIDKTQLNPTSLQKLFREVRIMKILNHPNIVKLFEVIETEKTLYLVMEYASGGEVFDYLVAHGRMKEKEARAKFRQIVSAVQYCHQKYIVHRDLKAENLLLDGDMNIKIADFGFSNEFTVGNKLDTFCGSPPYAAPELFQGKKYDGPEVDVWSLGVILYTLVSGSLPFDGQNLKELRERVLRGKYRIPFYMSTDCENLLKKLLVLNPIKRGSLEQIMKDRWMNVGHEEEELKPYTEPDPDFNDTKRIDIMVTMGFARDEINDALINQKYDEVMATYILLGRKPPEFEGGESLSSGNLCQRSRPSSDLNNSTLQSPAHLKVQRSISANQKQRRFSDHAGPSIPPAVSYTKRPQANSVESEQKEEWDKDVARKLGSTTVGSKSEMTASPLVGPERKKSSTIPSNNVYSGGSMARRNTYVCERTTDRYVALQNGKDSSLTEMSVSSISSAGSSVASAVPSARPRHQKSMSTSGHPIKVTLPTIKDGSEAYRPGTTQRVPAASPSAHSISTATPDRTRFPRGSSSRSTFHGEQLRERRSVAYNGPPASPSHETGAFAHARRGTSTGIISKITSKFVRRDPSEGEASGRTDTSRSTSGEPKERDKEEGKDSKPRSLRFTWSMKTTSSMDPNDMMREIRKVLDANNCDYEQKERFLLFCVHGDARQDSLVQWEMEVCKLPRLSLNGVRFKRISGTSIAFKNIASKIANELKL

inhibition [1] [%]	inhibition [2] [%]	inhibition [3] [%]	inhibition [4] [%]	inhibition [5] [%]	inhibition [6] [%]	inhibition [7] [%]	Ki [8] [nM]	IC50 [9] [nM]	EC50 [10] [nM]	inhibition [11] [%]	IC50 [12] [nM]	Ki [13] [nM]	inhibition [14] [%]	inhibition [15] [%]	EC50 [16] [nM]	inhibition [17] [%]	Compound
4	3	-2	-2	-3	42	7	1900	1300	1700	7	860	3900	11	4	5200	34	CC(=O)N1CC[C@@H](Nc2cncc(C(=O)c3cn(C(C)C)c4ncnc(N)c34)n2)[C@H]1c1ccccc1
8	-4	-8	1	-2	76	24	1300	590	1900	4	340	2600	22	3	2200	51	CC(=O)N1CC[C@@H](Nc2cncc(C(=O)c3cn(C(C)C)c4ncnc(N)c34)n2)[C@H]1c1ccc(F)cc1
12	5	3	7	3	66	38	130	110	700	7	180	2800	27	4	1800	49	CC(C)n1cc(C(=O)c2cncc(N[C@@H]3CCN(C=O)[C@@H]3c3ccc(F)cc3)n2)c2c(N)ncnc21

From ChEMBL document CHEMBL1938337, “Discovery of novel, potent, and selective inhibitors of 3-phosphoinositide-dependent kinase (PDK1)” (J Med Chem, 2011)
